Reference: PMC4591930 (Angewandte Chemie (International ed. in English), 2015)
Where a SMILES comes first, the peptide text is derived from it. [ ]: non-standard residue; d: D form. The star is where a group is joined. FITC = O=C1OC2(c3ccc(O)cc3Oc3cc(O)ccc32)c2ccc(NC(=S)*)cc21; Phe(4-F) = N[C@@H](Cc1ccc(F)cc1)C(=O)O; d2Nal = N[C@H](Cc1ccc2ccccc2c1)C(=O)O; dNle = CCCC[C@@H](N)C(=O)O

Key:
lung cancer cells [1] = experiment: Cell permeability of hits; format: cell-based, human; conditions: qualitative
Method in brief: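 A549 lung cancer cells given 5 μM FITC-labelled test compound for 30 min. Uptake viewed live by confocal microscopy with DRAQ5 nuclear counterstain. Total cell-associated fluorescence measured by flow cytometry against untreated control cells.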

Ras-Raf interaction = Ras-Raf interaction (Homo sapiens, UniProt P01116, G12V); experiment: Homogeneous time-resolved fluorescence; format: binding; conditions: Gln-8 replaced with L- or D-arginine, versus 9A1-4
[2] = tested on: phosphorylation of Akt at Thr308; experiment: EGF-stimulated Akt Thr308 phosphorylation in H1299 cells; format: cell-based, human
Method in brief: (§1)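 H1299 cells exposed to a range of test compound concentrations for 10 min, then stimulated with EGF (50 ng/ml) for 5 min before lysis. Phospho-Akt (Thr308) and phospho-MEK detected by immunoblot, with total Akt and MEK blotted alongside.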

H1299 cells = experiment: Annexin-FITC / propidium iodide flow cytometry of treated H1299 cells; format: cell-based, human; conditions: 10 μM, 3 h
phosphorylation of MEK = experiment: EGF-stimulated MEK phosphorylation in H1299 cells; format: cell-based, human
Method in brief: as §1

caspase-3 activity = experiment: Caspase-3 activity in H1299 cells; format: cell-based, human; conditions: 10 μM, 3 h
Ras-B-Raf interaction = experiment: Ras-B-Raf co-immunoprecipitation in H358 cells; format: cell-based, human; conditions: anti-Ras precipitation, anti-B-Raf immunoblot
Method in brief: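 H358 lung cancer cells treated with increasing test compound concentrations. Lysates immunoprecipitated with anti-Ras antibody and co-precipitated B-Raf detected by anti-B-Raf immunoblot. Whole-cell lysate blotted alongside.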

lung cancer cells [3] = experiment: Anti-proliferative activity against lung cancer cells; format: cell-based, human; conditions: qualitative
K-Ras = K-Ras (Homo sapiens, UniProt P01116, G12V); experiment: Fluorescence anisotropy; format: binding; conditions: fluorescence anisotropy in solution
[4] = target: panel of five arbitrarily selected control proteins; experiment: FA binding to control proteins
A549 lung cancer cells = experiment: Flow cytometry of cellular uptake of FITC-labeled peptides; format: cell-based, human; conditions: 5 μM, 30 min

Ras-Raf interaction, sequence (P01116 1-188 isoform P01116-2 G12V): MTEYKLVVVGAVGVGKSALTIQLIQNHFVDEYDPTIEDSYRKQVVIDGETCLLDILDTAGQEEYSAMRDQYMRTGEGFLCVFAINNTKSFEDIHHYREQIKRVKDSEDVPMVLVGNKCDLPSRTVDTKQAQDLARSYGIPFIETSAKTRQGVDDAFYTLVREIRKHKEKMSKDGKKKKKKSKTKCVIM
K-Ras, sequence (P01116 1-188 isoform P01116-2 G12V): as above

CCCC[C@H]1NC(=O)[C@H]([C@@H](C)O)NC(=O)[C@@H](C)NC(=O)[C@@H](CCCNC(=N)N)NC(=O)[C@H](CCCNC(=N)N)NC(=O)[C@H](CCCNC(=N)N)NC(=O)[C@@H](Cc2ccc3ccccc3c2)NC(=O)[C@H](CCCNC(=N)N)NC(=O)[C@H](Cc2ccc(F)cc2)NC(=O)[C@H](Cc2c[nH]c3ccccc23)NC(=O)[C@H](CCC(N)=O)NC1=O [9A6] (cyclo(QW[Phe(4-F)]R[d2Nal]RR[dR][dA]T[dNle]))
cell permeability (lung cancer cells [1]): improved cell permeability | fold higher affinity for K-Ras (Ras-Raf interaction): ~ 4 fold

CCCC[C@H]1NC(=O)[C@H]([C@@H](C)O)NC(=O)[C@@H](C)NC(=O)[C@H](CCCNC(=N)N)NC(=O)[C@H](CCCNC(=N)N)NC(=O)[C@H](CCCNC(=N)N)NC(=O)[C@@H](Cc2ccc3ccccc3c2)NC(=O)[C@H](CCCNC(=N)N)NC(=O)[C@H](Cc2ccc(F)cc2)NC(=O)[C@H](Cc2c[nH]c3ccccc23)NC(=O)[C@H](CCC(N)=O)NC1=O [9A5] (cyclo(QW[Phe(4-F)]R[d2Nal]RRR[dA]T[dNle]))
concentration abolishing Akt Thr308 phosphorylation ([2]; H1299 cells): ≥ 12 µM | exposure time at which dephosphorylation of Akt was largely complete ([2]; time-course experiment): 10 min | annexin-FITC and propidium iodide staining (H1299 cells): positive | concentration abolishing MEK phosphorylation (phosphorylation of MEK; H1299 cells): ≥ 12 µM | exposure time at which dephosphorylation of MEK was largely complete (phosphorylation of MEK; time-course experiment): 10 min | fold increase in caspase-3 activity (caspase-3 activity): 2.3 fold | cell permeability (lung cancer cells [1]): improved cell permeability | fold higher affinity for K-Ras (Ras-Raf interaction): ~ 4 fold | inhibition of Ras-B-Raf interaction in cells (Ras-B-Raf interaction): dose-dependently inhibited

CCCC[C@H]1NC(=O)[C@H]([C@@H](C)O)NC(=O)[C@@H](C)NC(=O)[C@H](CCC(N)=O)NC(=O)[C@H](CCCNC(=N)N)NC(=O)[C@H](CCCNC(=N)N)NC(=O)[C@@H](Cc2ccc3ccccc3c2)NC(=O)[C@H](CCCNC(=N)N)NC(=O)[C@H](Cc2ccc(F)cc2)NC(=O)[C@H](Cc2c[nH]c3ccccc23)NC(=O)[C@@H](CO)NC1=O [9A] (cyclo([dS]W[Phe(4-F)]R[d2Nal]RRQ[dA]T[dNle]))
anti-proliferative activity (lung cancer cells [3]): weak anti-proliferative activity | binding to K-Ras (K-Ras): strong binding | cell permeability (lung cancer cells [1]): cell permeable

CCCC[C@H]1NC(=O)[C@H]([C@@H](C)O)NC(=O)[C@@H](C)NC(=O)[C@H](CCCNC(=N)N)NC(=O)[C@H](CCCNC(=N)N)NC(=O)[C@H](CCCCNC(=S)Nc2ccc3c(c2)C(=O)OC32c3ccc(O)cc3Oc3cc(O)ccc32)NC(=O)[C@@H](Cc2ccc3ccccc3c2)NC(=O)[C@H](CCCNC(=N)N)NC(=O)[C@H](Cc2ccc(F)cc2)NC(=O)[C@H](Cc2c[nH]c3ccccc23)NC(=O)[C@H](CCC(N)=O)NC1=O [FITC-9A5] (cyclo(QW[Phe(4-F)]R[d2Nal]K(FITC)RR[dA]T[dNle]))
Kd [4]: ≥ 30 µM | fold more efficient cell entry than FITC-9A54 (A549 lung cancer cells): ~ 5 fold
